Results on 29 compounds are retold here after ChEMBL document CHEMBL2203045, “Development of 5-nitrothiazole derivatives: identification of leads against both replicative and latent Mycobacterium tuberculosis” (Bioorg Med Chem Lett, 2012).

Values after ≈ are worked out from the molar mass of the structure shown. Active and inactive are the calls of the source. The calls are words filed in the database; no cut-off is given here.

Series [1] is described as follows: Cytotoxicity against HEK293T cells assessed as cellular growth at 25 uM by MTT assay. The series is classed as cell-based, HEK-293T. The note with it: human, read-out: Activity. Put shortly: (§1)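 HEK293T cells were exposed to compound at 25 and 100 and read out by MTT assay.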
(Formazan colour is commonly taken as a measure of viable cells.)

A short description of series [2]: Cytotoxicity against HEK293T cells assessed as cellular growth at 100 uM by MTT assay. The series is classed as cell-based, HEK-293T. The note with it: human, read-out: Activity. Put shortly:
as §1

The test system of series [3] is Mycobacterium tuberculosis. In words: Antitubercular activity against log phase culture of Mycobacterium tuberculosis H37Rv ATCC 27294 by agar dilution method. It is filed as functional. A digest of the protocol:
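H37Rv (ATCC27294) was tested by agar dilution, with the compound serially diluted from 50 to 0.78 in duplicate. MIC was taken as the lowest concentration giving complete growth inhibition.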
In general terms: In agar dilution the substance is mixed into plates at graded concentrations.

Series [4] deals with Mycobacterium tuberculosis. The series is described as follows: Ratio of nitazoxanide MIC to compound MIC for log phase culture of Mycobacterium tuberculosis H37Rv ATCC 27294. The series is classed as functional.
The test system of series [5] is Mycobacterium tuberculosis. In words: Antitubercular activity against non-culturable Mycobacterium tuberculosis assessed as reduction in dormant cell viability at 10 ug/mL measured for 7 days by MPN assay. It is filed as functional, organism-based. A digest of the protocol:
(§2)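 Bacilli were grown in potassium-deficient Sauton's medium with ADC and 0.05% Tween-80 at 37 °C and 200 rpm. Dormancy was confirmed by failure to form colonies on agar-solidified Sauton's. Non-culturable cells were washed and exposed to compound for 7 days, then resuscitated in liquid Sauton's alongside untreated cells. Recovered cell concentration was estimated by Most Probable Number assay with statistical treatment.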

In series [6] the test system is Mycobacterium tuberculosis. In words: Antitubercular activity against non-culturable Mycobacterium tuberculosis assessed as log reduction in dormant cell viability at 10 ug/mL measured for 7 days by MPN assay relative to control. It is filed as functional. A digest of the protocol: as §2
Series [7] in a line: Therapeutic index, ratio of cytotoxicity against HEK293T cells to MIC for log phase culture of Mycobacterium tuberculosis H37Rv ATCC 27294. It is filed as cell-based, HEK-293T. The note with it: human, read-out: TI.

For `O=C(Nc1ncc([N+](=O)[O-])s1)c1ccc(-c2ccc(Cl)cc2)o1`, in series [1], the viability at 25 µM was 75%. For the same compound, the viability at 100 µM in series [2] was found to be 74.1%. The compound further yielded a minimum inhibitory concentration (MIC) in series [3] of 17.9 µM (≈ 6.25 µg/mL).

As for `O=C(Nc1ncc([N+](=O)[O-])s1)c1cc(Cl)cc(Cl)c1O`, the viability at 25 µM in series [1] came to 100%. The viability at 100 µM in series [2] was 23.5%. This compound had a minimum inhibitory concentration (MIC) in series [3] of 74.8 µM (≈ 25 µg/mL).

`O=C(Nc1ncc([N+](=O)[O-])s1)c1ccc(Cl)cc1O` displayed an MIC in series [3] greater than 167 µM.

As for `O=C(Oc1c(Cl)cc(Cl)cc1C(=O)Nc1ncc([N+](=O)[O-])s1)c1ccccc1`, the viability at 25 µM in series [1] was determined as 100%. The viability at 100 µM in series [2] is 61.6%. The MIC in series [3] stood at 28.5 µM (≈ 12.5 µg/mL).

With `O=C(Nc1ncc([N+](=O)[O-])s1)c1ccc(-c2ccc([N+](=O)[O-])cc2)o1`, in series [1], the viability at 25 µM stood at 88.4%. The viability at 100 µM in series [2] turned out to be 79.2%. Besides, in series [3], the MIC was 17.3 µM (≈ 6.25 µg/mL).

With `COc1ccc(OC(=O)c2ccccc2)c(C(=O)Nc2ncc([N+](=O)[O-])s2)c1`, the viability at 25 µM in series [1] was determined as 100%. In addition, the viability at 100 µM in series [2] is 67.6%. Further, in series [3], the lowest concentration to inhibit growth (MIC) was 15.6 µM (≈ 6.25 µg/mL).

For the compound `O=C(Nc1ncc([N+](=O)[O-])s1)c1cccs1` [TENONITROZOLE], the viability at 25 µM in series [1] is 100%. Further, the viability at 100 µM in series [2] was determined as 93.4%. In series [3], this compound had an MIC of 24.5 µM (≈ 6.25 µg/mL).

With `CC(=O)Oc1c(C(=O)Nc2ncc([N+](=O)[O-])s2)cc(C(C)C)cc1C(C)C`, in series [1], the viability at 25 µM is 45.9%. In series [2], the viability at 100 µM stood at 20.6%. Besides, the Ratio in series [4] is on record as 2.54. In series [3], the minimal inhibitory concentration (MIC) amounted to 63.9 µM (≈ 25 µg/mL).

As to `CC(=O)Oc1cc(Cl)ccc1C(=O)Nc1ncc([N+](=O)[O-])s1`, in series [1], the viability at 25 µM amounted to 100%. In addition, the viability at 100 µM in series [2] was found to be 83.5%. Further, the Ratio in series [4] amounted to 4.4. Moreover, the minimal inhibitory concentration (MIC) in series [3] amounted to 36.6 µM (≈ 12.5 µg/mL).

In turn, `CC(C)c1cc(C(=O)Nc2ncc([N+](=O)[O-])s2)c(OC(=O)c2ccccc2)c(C(C)C)c1` came in with a minimal inhibitory concentration (MIC) in series [3] greater than 110 µM.

For the compound `NNC(=O)c1ccncc1` [ISONIAZID], in series [5], the result was Active. This compound yielded a minimum inhibitory concentration (MIC) in series [3] of 0.72 µM (≈ 0.0987 µg/mL).

Regarding `COc1ccc(O)c(C(=O)Nc2ncc([N+](=O)[O-])s2)c1`, in series [1], the viability at 25 µM was 100%. Besides, the viability at 100 µM in series [2] came to 100%. The same compound gave an MIC in series [3] of 84.7 µM (≈ 25 µg/mL).

With `CC(C)c1cc(C(=O)Nc2ncc([N+](=O)[O-])s2)c(O)c(C(C)C)c1`, in series [1], the viability at 25 µM turned out to be 29.4%. In series [2], the viability at 100 µM amounted to 7.1%. In series [3], this compound came in with an MIC of 17.9 µM (≈ 6.25 µg/mL).

For the compound `O=C(Nc1ncc([N+](=O)[O-])s1)c1ccco1`, the MIC in series [3] was determined as 206 µM (≈ 49.2 µg/mL).

As to `O=C(Nc1nc2ccc([N+](=O)[O-])cc2s1)c1ccc([N+](=O)[O-])o1`, the viability at 25 µM in series [1] is 100%. Also, in series [2], the viability at 100 µM was determined as 43.3%. In series [3], this compound showed an MIC of 150 µM (≈ 50 µg/mL). Besides, the FC in series [6] is on record as 1.

In the case of `CC(=O)Oc1ccc(Cl)cc1C(=O)Nc1ncc([N+](=O)[O-])s1`, the viability at 25 µM in series [1] worked out at 59.5%. In addition, in series [2], the viability at 100 µM worked out at 31.1%. In addition, the Ratio in series [4] is given as 8.9. Besides, it took 18.3 µM (≈ 6.25 µg/mL) to inhibit growth in series [3] (MIC).

As for `Cc1ccc(-c2ccc(C(=O)Nc3ncc([N+](=O)[O-])s3)o2)cc1`, the viability at 25 µM in series [1] is 94.1%. In addition, the viability at 100 µM in series [2] amounted to 91.5%. In series [3], this compound came in with an MIC of 19 µM (≈ 6.25 µg/mL).

`O=C(Oc1c(C(=O)Nc2ncc([N+](=O)[O-])s2)cc([N+](=O)[O-])cc1[N+](=O)[O-])c1ccccc1` returned an MIC in series [3] greater than 109 µM.

As to `O=C(Nc1ncc([N+](=O)[O-])s1)c1ccc(-c2ccc(Br)cc2)o1`, in series [1], the viability at 25 µM came to 89.1%. Also, the viability at 100 µM in series [2] came out at 70.3%. In series [3], this compound returned a minimal inhibitory concentration (MIC) of 31.7 µM (≈ 12.5 µg/mL).

Consider `O=C(Nc1ncc([N+](=O)[O-])s1)c1cc(Cl)ccc1O`, for which the viability at 25 µM in series [1] amounted to 100%. The viability at 100 µM in series [2] was 63%. In addition, the MIC in series [3] is 20.9 µM (≈ 6.25 µg/mL).

With `CC(=O)Oc1ccccc1C(=O)Nc1ncc([N+](=O)[O-])s1` [NITAZOXANIDE], 163 µM (≈ 50 µg/mL) was the least that counted as inhibitory in series [3] (MIC).

Consider `COOc1ccc(-c2ccc(C(=O)Nc3ncc([N+](=O)[O-])s3)o2)cc1`, for which the viability at 25 µM in series [1] stood at 100%. In series [2], the viability at 100 µM came out at 95.7%. The same compound returned a minimum inhibitory concentration (MIC) in series [3] of 72.4 µM (≈ 26.2 µg/mL).

As for `CC(=O)Oc1c(Cl)cc(Cl)cc1C(=O)Nc1ncc([N+](=O)[O-])s1`, in series [1], the viability at 25 µM is 100%. In addition, in series [2], the viability at 100 µM was determined as 95.1%. Moreover, the Ratio in series [4] is on record as 2.44. The compound also registered a minimal inhibitory concentration (MIC) in series [3] of 66.5 µM (≈ 25 µg/mL).

`CO[C@H]1/C=C/O[C@@]2(C)Oc3c(C)c(O)c4c(O)c(c(/C=N/N5CCN(C)CC5)c(O)c4c3C2=O)NC(=O)/C(C)=C\C=C\[C@H](C)[C@H](O)[C@@H](C)[C@@H](O)[C@@H](C)[C@H](OC(C)=O)[C@@H]1C` [RIFAMPIN]: the result in series [5] was Active. In addition, it took 0.48 µM (≈ 0.395 µg/mL) to inhibit growth in series [3] (MIC).

For the compound `O=C(Oc1cc(Cl)ccc1C(=O)Nc1ncc([N+](=O)[O-])s1)c1ccccc1`, the MIC in series [3] was greater than 124 µM.

With `O=C(Nc1ncc([N+](=O)[O-])s1)c1ccc([N+](=O)[O-])s1`, the viability at 25 µM in series [1] was found to be 100%. In addition, in series [2], the viability at 100 µM was 35.9%. Also, the MIC in series [3] is 20.8 µM (≈ 6.25 µg/mL).

`COc1ccc(OC(C)=O)c(C(=O)Nc2ncc([N+](=O)[O-])s2)c1`: the viability at 25 µM in series [1] came to 100%. The viability at 100 µM in series [2] turned out to be 94.1%. Moreover, in series [4], the Ratio was 2.19. Moreover, the minimal inhibitory concentration (MIC) in series [3] is 74.1 µM (≈ 25 µg/mL).

On to `O=C(Oc1ccc(Cl)cc1C(=O)Nc1ncc([N+](=O)[O-])s1)c1ccccc1`, for which the viability at 25 µM in series [1] turned out to be 72.2%. Further, in series [2], the viability at 100 µM was found to be 23.7%. For the same compound, the MIC in series [3] was determined as 15.5 µM (≈ 6.25 µg/mL).

Take `O=C(Nc1ncc([N+](=O)[O-])s1)c1ccc([N+](=O)[O-])o1`: in series [1], the viability at 25 µM came out at 87.4%. Further, the viability at 100 µM in series [2] is 67.3%. Further, the Ratio in series [4] amounted to 29. The selectivity ratio in series [7] was greater than 20. Also, in series [3], it took 5.48 µM (≈ 1.56 µg/mL) to inhibit growth (MIC). For the same compound, in series [6], the FC is listed as 1.

Usually MIC stands for the lowest concentration found to suppress growth. Read a high MIC as a need for much substance.
